15 compounds from ChEMBL document CHEMBL1138651, “Synthesis of small molecule CDC25 phosphatases inhibitors” (Bioorg Med Chem Lett, 2004) can be followed below.

One may read the IC50 as the concentration that inhibits the measured activity by half. Read a low IC50 as inhibition by little substance.

For one test, the target named is T1, M-phase inducer phosphatase 3 (Homo sapiens, UniProt P30307).
T1 sequence (P30307 whole entry): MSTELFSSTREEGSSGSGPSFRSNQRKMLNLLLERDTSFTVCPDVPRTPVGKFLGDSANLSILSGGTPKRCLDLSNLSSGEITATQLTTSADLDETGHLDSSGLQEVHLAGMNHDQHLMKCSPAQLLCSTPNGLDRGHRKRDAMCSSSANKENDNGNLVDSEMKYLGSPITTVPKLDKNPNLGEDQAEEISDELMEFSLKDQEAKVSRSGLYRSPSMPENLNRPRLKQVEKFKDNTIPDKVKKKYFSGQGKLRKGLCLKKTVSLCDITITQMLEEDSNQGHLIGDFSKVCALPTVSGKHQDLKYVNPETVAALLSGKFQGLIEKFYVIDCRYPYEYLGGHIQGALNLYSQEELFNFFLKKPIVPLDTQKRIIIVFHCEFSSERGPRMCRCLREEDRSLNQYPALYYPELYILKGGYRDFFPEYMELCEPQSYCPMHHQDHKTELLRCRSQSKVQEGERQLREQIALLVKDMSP
Description: Inhibitory concentration for human cell division cycle 25 degree C phosphatase. Put shortly: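 Recombinant human CDC25C expressed as an MBP fusion, assayed with 3-O-methylfluorescein phosphate (OMFP) as substrate. Dose-response used to derive IC50, with menadione as positive control. Values are the mean ± SEM of at least two independent experiments. Compounds with IC50 > 80 µM were scored not active.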
`CN(C)c1ccc(O)c(CNCCc2ccc([N+](=O)[O-])cc2)c1` returned an IC50 of 3.9 µM. Same read-out and setting: the same measure for `COc1cc(N(C)C)cc(CNCCc2ccc([N+](=O)[O-])cc2)c1O`: 4 µM; for `CN(CCc1ccc([N+](=O)[O-])cc1)Cc1cc(N(C)C)ccc1O`: 5.6 µM; for `COc1cc(CN(C)CCc2ccc([N+](=O)[O-])cc2)cc(N(C)C)c1O`: 20.7 µM. On the same count and under the same terms, as for `CC1=CC(=O)c2ccccc2C1=O` [MENADIONE], the figure is 18.8 µM.

A further test addresses T1, M-phase inducer phosphatase 3. Description: Inhibitory concentration for human cell division cycle 25 degree C phosphatase; […].
Take `CN(CCc1ccc([N+](=O)[O-])cc1)Cc1ccc(N(C)C)cc1`: the concentration for half-maximal inhibition (IC50) was over 80 µM. The same measure, in the same setting: the same measure for `COc1cccc(CN(C)CCc2ccc([N+](=O)[O-])cc2)c1OC`: over 80 µM; for `CN(CCc1ccc([N+](=O)[O-])cc1)Cc1ccccc1O`: over 80 µM; for `COc1cccc(CN(C)CCc2ccc([N+](=O)[O-])cc2)c1O`: over 80 µM.

`CN(CCc1ccc([N+](=O)[O-])cc1)Cc1ccccc1` had an IC50 of over 80 µM. In turn, `CN(CCc1ccc([N+](=O)[O-])cc1)Cc1cccc(N(C)C)c1` had an IC50 of over 80 µM.

Take `COc1cc(N(C)C)ccc1CN(C)CCc1ccc([N+](=O)[O-])cc1`: the IC50 was over 80 µM. Consider `COc1cccc(CN(C)CCc2ccc([N+](=O)[O-])cc2)c1`, for which the IC50 is over 80 µM. The same measure, in the same setting: the same measure for `COc1ccc(OC)c(CN(C)CCc2ccc([N+](=O)[O-])cc2)c1`: over 80 µM; for `CN(CCc1ccc([N+](=O)[O-])cc1)Cc1cc([N+](=O)[O-])ccc1O`: over 80 µM.
